These results are taken from ChEMBL document CHEMBL4020830, “Design, Synthesis, and Evaluation of a Novel Series of Indole Sulfonamide Peroxisome Proliferator Activated Receptor (PPAR) α/γ/δ Triple Activators: Discovery of Lanifibranor, a New Antifibrotic Clinical Candidate” (J Med Chem, 2018).

Holding throughout (type): cell-based
For assay [1], the target named is T1, Peroxisome proliferator-activated receptor alpha (Homo sapiens, UniProt Q07869).
T1 sequence (Q07869 whole entry): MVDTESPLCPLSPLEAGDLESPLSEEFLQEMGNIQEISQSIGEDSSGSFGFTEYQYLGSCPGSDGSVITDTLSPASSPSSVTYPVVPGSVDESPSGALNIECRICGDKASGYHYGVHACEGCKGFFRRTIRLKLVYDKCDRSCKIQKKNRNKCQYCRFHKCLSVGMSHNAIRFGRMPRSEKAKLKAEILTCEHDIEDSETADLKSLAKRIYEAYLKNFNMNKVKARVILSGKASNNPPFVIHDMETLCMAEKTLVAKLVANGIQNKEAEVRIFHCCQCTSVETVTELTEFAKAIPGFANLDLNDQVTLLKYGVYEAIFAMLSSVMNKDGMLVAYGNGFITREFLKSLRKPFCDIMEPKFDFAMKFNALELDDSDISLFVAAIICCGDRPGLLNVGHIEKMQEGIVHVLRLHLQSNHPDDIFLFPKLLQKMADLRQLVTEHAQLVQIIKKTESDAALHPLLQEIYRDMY
Kind of assay: Transactivation of human GAL4-fused PPARalpha LBD expressed in African green monkey COS7 cells co-expressing 5Gal4 pGL3 TK Luc after overnight incubation by luciferase reporter gene assay. The procedure, abridged:
(§1)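 Cell-based Gal-4 transactivation assay in COS-7 cells transfected with PPARα, PPARδ or PPARγ ligand-binding domain. EC50 and Emax were derived, with Emax as maximum activation in percent of control. EC50s are means of at least two independent experiments performed in triplicate.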

Assay [2] has as its target T2, Peroxisome proliferator-activated receptor alpha (Homo sapiens) (UniProt Q07869).
T2 sequence (whole entry): T1 sequence (Q07869 whole entry)
Kind of assay: Transactivation of human GAL4-fused PPARalpha LBD expressed in African green monkey COS7 cells co-expressing 5Gal4 pGL3 TK Luc after overnight incubation by luciferase reporter gene assay relative to fenofibric acid. The procedure, abridged:
as §1

The target in assay [3] is T3, Peroxisome proliferator-activated receptor delta (Homo sapiens) (UniProt Q03181).
T3 sequence (whole entry): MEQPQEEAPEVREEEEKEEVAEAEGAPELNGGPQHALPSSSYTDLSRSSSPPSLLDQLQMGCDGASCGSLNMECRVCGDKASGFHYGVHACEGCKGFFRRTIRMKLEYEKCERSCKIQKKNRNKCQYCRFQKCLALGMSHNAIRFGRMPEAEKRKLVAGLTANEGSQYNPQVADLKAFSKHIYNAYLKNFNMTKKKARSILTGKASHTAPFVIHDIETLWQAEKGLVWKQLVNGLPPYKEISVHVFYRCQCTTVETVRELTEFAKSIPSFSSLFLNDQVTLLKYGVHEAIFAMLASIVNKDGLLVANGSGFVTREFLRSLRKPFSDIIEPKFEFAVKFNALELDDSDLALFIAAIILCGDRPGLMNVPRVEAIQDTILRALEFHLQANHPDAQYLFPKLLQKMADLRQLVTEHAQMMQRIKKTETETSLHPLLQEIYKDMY
Kind of assay: Transactivation of human GAL4-fused PPARdelta LBD expressed in African green monkey COS7 cells co-expressing 5Gal4 pGL3 TK Luc after overnight incubation by luciferase reporter gene assay relative to GW501516. The procedure, abridged:
as §1

For assay [4], the target named is T4, Peroxisome proliferator-activated receptor gamma (Homo sapiens, UniProt P37231).
T4 sequence (P37231 whole entry): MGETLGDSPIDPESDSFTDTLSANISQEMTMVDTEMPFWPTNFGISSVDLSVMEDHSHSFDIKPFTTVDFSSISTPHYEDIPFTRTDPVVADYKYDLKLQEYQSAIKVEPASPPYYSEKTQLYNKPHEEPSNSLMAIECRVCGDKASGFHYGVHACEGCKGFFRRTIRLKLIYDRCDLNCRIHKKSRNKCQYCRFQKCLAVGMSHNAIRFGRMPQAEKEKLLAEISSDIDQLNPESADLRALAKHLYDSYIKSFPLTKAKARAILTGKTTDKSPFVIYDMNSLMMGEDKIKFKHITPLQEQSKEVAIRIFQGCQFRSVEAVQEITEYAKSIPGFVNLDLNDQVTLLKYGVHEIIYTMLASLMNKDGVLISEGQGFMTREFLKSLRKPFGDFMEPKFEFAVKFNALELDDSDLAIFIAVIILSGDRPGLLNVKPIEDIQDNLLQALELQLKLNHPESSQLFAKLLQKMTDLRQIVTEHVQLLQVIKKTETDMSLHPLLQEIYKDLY
As to the kind of experiment: Transactivation of human GAL4-fused PPARgamma LBD expressed in African green monkey COS7 cells co-expressing 5Gal4 pGL3 TK Luc after overnight incubation by luciferase reporter gene assay. The procedure, abridged:
as §1

Assay [5] concerns the target T5, Peroxisome proliferator-activated receptor gamma (Homo sapiens) (UniProt P37231).
T5 sequence (whole entry): T4 sequence (P37231 whole entry)
As to the kind of experiment: Transactivation of human GAL4-fused PPARgamma LBD expressed in African green monkey COS7 cells co-expressing 5Gal4 pGL3 TK Luc after overnight incubation by luciferase reporter gene assay relative to rosiglitazone. The procedure, abridged: as §1
(In general: In a reporter assay the amount or activity of a reporter protein is the signal.)

Assay [6] concerns the target T6, Peroxisome proliferator-activated receptor delta (Homo sapiens, UniProt Q03181).
T6 sequence (Q03181 whole entry): T3 sequence (whole entry)
As to the kind of experiment: Transactivation of human GAL4-fused PPARdelta LBD expressed in African green monkey COS7 cells co-expressing 5Gal4 pGL3 TK Luc after overnight incubation by luciferase reporter gene assay. The procedure, abridged:
as §1

The term EC50 denotes the concentration that produces a half-maximal response. For the molecule `O=C(O)CCCc1cc2cc(C(F)(F)F)ccc2n1S(=O)(=O)c1ccccc1Cl`, the concentration giving a half-maximal response (EC50) in assay [1] and in assay [4] was more than 5000 nM throughout. Further, the Emax in assay [2] is 104%; in assay [3], less than 20%; in assay [5], 45%.

Consider `Cc1cccc(S(=O)(=O)n2c(CCCC(=O)O)cc3cc(Cl)ccc32)c1`, for which the results for the half-maximal effective concentration (EC50) in assay [1], in assay [6] and in assay [4] were 1250 nM, 1350 nM and 75 nM, respectively. Besides, the Emax in assay [2] turned out to be 59%; in assay [3] it was 42%; in assay [5], 46%.

For the molecule `COc1cccc(S(=O)(=O)n2c(CCCC(=O)O)cc3cc(Cl)ccc32)c1`, the EC50 was determined as 305 nM in assay [1], 1230 nM in assay [6] and 72 nM in assay [4]. For the same molecule, the figures for the Emax in assay [2], in assay [3] and in assay [5] were 40%, 43% and 48%, respectively.

In the case of `O=C(O)CCCc1cc2cc(Cl)ccc2n1S(=O)(=O)c1ccc2nsnc2c1`, the concentration for a half-maximal effect (EC50) in assay [1] was more than 5000 nM; in assay [6] it was more than 5000 nM; in assay [4], 153 nM. Besides, the results for the Emax in assay [2], in assay [3] and in assay [5] were 81%, 35% and 67%, respectively.

Turning to `Cc1ccc2c(c1)cc(CCCC(=O)O)n2S(=O)(=O)c1ccccc1`, the values for the EC50 in assay [1], in assay [6] and in assay [4] were 1300 nM, more than 5000 nM and 284 nM, respectively. In addition, the Emax was 46% in assay [2], 45% in assay [3] and 38% in assay [5].

With `O=C(O)COCc1cc2cc(Cl)ccc2n1S(=O)(=O)c1ccccc1`, the Emax in assay [2], in assay [3] and in assay [5] was less than 20% in each case.

For the molecule `O=C(O)CCCc1cc2cc(Cl)ccc2n1S(=O)(=O)c1ccc2c(c1)OCO2`, the EC50 in assay [1] came out at 790 nM; in assay [6], 977 nM; in assay [4] it was 71 nM. Besides, the Emax is 77% in assay [2], 43% in assay [3] and 45% in assay [5].

`O=C(O)CCCc1cc2cc(C(F)(F)F)ccc2n1S(=O)(=O)c1cccc(Cl)c1`: the half-maximal effective concentration (EC50) in assay [1] amounted to 2420 nM; in assay [6] it was 2030 nM; in assay [4], 256 nM. The Emax in assay [2] was determined as 70%; in assay [3], 21%; in assay [5] it was 49%.

As for `O=C(O)CCCc1cc2cc(C(F)(F)F)ccc2n1S(=O)(=O)c1ccc(OC(F)(F)F)cc1`, the EC50 came out at 1960 nM in assay [1], 2100 nM in assay [6] and 573 nM in assay [4]. Moreover, the Emax in assay [2] is 40%; in assay [3], 28%; in assay [5], 32%.

As for `O=C(O)CCCc1cc2cc(C(F)(F)F)ccc2n1S(=O)(=O)c1ccccc1`, the EC50 in assay [1] is 1200 nM; in assay [6], more than 5000 nM; in assay [4], 417 nM. The Emax in assay [2] was determined as 48%; in assay [3], 49%; in assay [5] it was 50%.

`Nc1nc2ccc(S(=O)(=O)n3c(CCCC(=O)O)cc4cc(Cl)ccc43)cc2s1`: the values for the concentration for a half-maximal effect (EC50) in assay [1], in assay [6] and in assay [4] were 1260 nM, 919 nM and 41 nM, respectively. In addition, the Emax in assay [2] is 57%; in assay [3], 82%; in assay [5], 74%.

As for `CC(C)(CCc1cc2cc(Cl)ccc2n1S(=O)(=O)c1ccccc1)C(=O)O`, the concentration giving a half-maximal response (EC50) worked out at 160 nM in assay [1] and 910 nM in assay [4]. Moreover, the values for the Emax in assay [2], in assay [3] and in assay [5] were 90%, less than 20% and 32%, respectively.

On to `Nc1nc2ccc(S(=O)(=O)n3c(CCCC(=O)O)cc4cc(Cl)ccc43)cc2o1`, for which the concentration giving a half-maximal response (EC50) was more than 5000 nM in assay [1], 1390 nM in assay [6] and 378 nM in assay [4]. Also, the Emax is 44% in assay [2], 66% in assay [3] and 52% in assay [5].

`COc1ccc(S(=O)(=O)n2c(CCCC(=O)O)cc3cc(C(F)(F)F)ccc32)cc1`: the figures for the EC50 in assay [1], in assay [6] and in assay [4] were 764 nM, 1260 nM and 82 nM, respectively. Besides, the values for the Emax in assay [2], in assay [3] and in assay [5] were 55%, 24% and 38%, respectively.

For the molecule `O=C(O)CCCCc1cc2cc(Cl)ccc2n1S(=O)(=O)c1ccccc1`, the Emax in assay [2], in assay [3] and in assay [5] was less than 20% each time.

Take `O=C(O)CCCc1cc2cc(C(F)(F)F)ccc2n1S(=O)(=O)c1ccc(Cl)cc1`: the EC50 in assay [1] was 2820 nM; in assay [6], 1650 nM; in assay [4] it was 629 nM. Also, the Emax amounted to 45% in assay [2], 38% in assay [3] and 36% in assay [5].

On to `COc1ccccc1S(=O)(=O)n1c(CCCC(=O)O)cc2cc(C(F)(F)F)ccc21`, for which the concentration giving a half-maximal response (EC50) in assay [1] is more than 5000 nM; in assay [4], 1250 nM. In addition, the Emax is 35% in assay [2], less than 20% in assay [3] and 35% in assay [5].

As to `O=C(O)CCCc1cc2cc(C(F)(F)F)ccc2n1S(=O)(=O)c1ccc2ncsc2c1`, the figures for the EC50 in assay [1], in assay [6] and in assay [4] were 1620 nM, 1120 nM and 147 nM, respectively. Further, the values for the Emax in assay [2], in assay [3] and in assay [5] were 82%, 79% and 70%, respectively.

In the case of `O=C(O)CCCc1cc2cc(Cl)ccc2n1S(=O)(=O)c1ccc2nc[nH]c2c1`, the half-maximal effective concentration (EC50) in assay [1], in assay [6] and in assay [4] was more than 5000 nM each time. The Emax came to 43% in assay [2], 20% in assay [3] and 42% in assay [5].

For the molecule `Cc1nc2ccc(S(=O)(=O)n3c(CCCC(=O)O)cc4cc(Cl)ccc43)cc2s1`, the Emax in assay [2] was less than 20%; in assay [3], 27%; in assay [5], 36%. Moreover, the EC50 in assay [6] was found to be 441 nM; in assay [4], 11 nM.

In the case of `CN1CCOc2ccc(S(=O)(=O)n3c(CCCC(=O)O)cc4cc(Cl)ccc43)cc21`, the half-maximal effective concentration (EC50) in assay [1] was 410 nM; in assay [6] it was 697 nM; in assay [4] it was 16 nM. The Emax is 113% in assay [2], 54% in assay [3] and 48% in assay [5].

Regarding `COc1ccc2c(c1)cc(CCCC(=O)O)n2S(=O)(=O)c1ccccc1`, the Emax in assay [2], in assay [3] and in assay [5] was less than 20% each time.

For `O=C(O)CCCc1cc2cc(Cl)ccc2n1S(=O)(=O)c1cccc2ccccc12`, the EC50 in assay [1] was found to be 901 nM; in assay [4] it was 265 nM. Besides, the Emax in assay [2] was 67%; in assay [3], less than 20%; in assay [5] it was 36%.

For `COc1ccc(S(=O)(=O)n2c(CCCC(=O)O)cc3cc(Cl)ccc32)cc1`, the EC50 was determined as 419 nM in assay [1] and 72 nM in assay [4]. Moreover, the values for the Emax in assay [2], in assay [3] and in assay [5] were 26%, less than 20% and 25%, respectively.

Take `O=C(O)CCCc1cc2cc(Cl)ccc2n1S(=O)(=O)c1ccc2ccccc2c1`: the Emax is less than 20% in assay [2], less than 20% in assay [3] and 34% in assay [5]. Also, a half-maximal effect in assay [4] (EC50) was put at 35 nM.
